# Like-named read-outs stand apart in the source and are kept apart here.
# What was measured:
# [1] = tested on: MPN erythroid and myeloid progenitors; test: Colony forming assay, mononuclear cells from MPN patients; assay type: cell-based, human; conditions: for IC50: Homo sapiens
# Outline: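 Peripheral-blood mononuclear cells from patients, Ficoll-Hypaque purified, washed into RPMI 1640 and mixed with methylcellulose medium containing PARP inhibitor (0, 0.5, 1, 2.5, 5, 10, 20 μM or 0, 0.25, 0.5, 1, 2, 5 μM; DMSO 0.1%). 1–5 × 10^5 cells per plate, 2–4 replicate plates, 37 °C, 5% CO2. Colonies (>40 cells) scored at 10–14 days (some CMMoL at 5–7 days). IC50 is 50% of diluent-control colonies, from linear regression after exponential transformation.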
# purified kinases = conditions: cited from earlier work; for inhibition of certain kinases: high concentrations, cell-free conditions
# PARP = conditions: cited from earlier work
SMILES,"IC50 ([1]; read-out: IC50 values averaging, CML samples) [nM]","IC50 ([1]; read-out: IC50 values averaging, CMMoL samples) [nM]","IC50 ([1]; read-out: mean IC50, JAK2V617F mutated samples) [nM]","IC50 ([1]; read-out: veliparib IC50s, 5 of 16 individual JAK2 mutated samples) [nM]","IC50 lower in MPN samples than in normal controls ([1]; average, MPN samples vs normal controls, P<0.0001) [fold]","IC50 lower in MPN samples with impaired RAD51 foci formation compared to those without ([1]; on average, p = 0.028) [fold]",inhibition of certain kinases (purified kinases),off-target kinase inhibitory activity (purified kinases),more potent in vitro (olaparib relative to veliparib) (PARP)
C[C@]1(c2nc3c(C(N)=O)cccc3[nH]2)CCCN1 [Veliparib],3000,3000,5700,< 2000,4,3,might also inhibit certain kinases,–,–
CN(C)CC(=O)Nc1ccc2[nH]c(=O)c3ccccc3c2c1 [PJ-34],–,–,–,–,–,–,might also inhibit certain kinases,–,–
O=C(c1cc(Cc2n[nH]c(=O)c3ccccc23)ccc1F)N1CCN(C(=O)C2CC2)CC1 [Olaparib],–,–,–,–,–,–,–,lacks this off-target kinase inhibitory activity,roughly 10 fold
